Data taken from ChEMBL document CHEMBL3864188, “Polyamine Conjugation as a Promising Strategy To Target Amyloid Aggregation in the Framework of Alzheimer's Disease” (ACS Med Chem Lett, 2016).
The source made the active and inactive calls. The calls are words filed in the database; no cut-off is given here.

Tests used:
[1] = target: Amyloid-beta precursor protein (Homo sapiens) (UniProt P05067); assay: Inhibition of amyloid beta (1 to 42) (unknown origin) self-aggregation at 10 uM after 24 hrs by ESI-IT-MS analysis
Chain of Amyloid-beta precursor protein (Homo sapiens) (P05067 whole entry): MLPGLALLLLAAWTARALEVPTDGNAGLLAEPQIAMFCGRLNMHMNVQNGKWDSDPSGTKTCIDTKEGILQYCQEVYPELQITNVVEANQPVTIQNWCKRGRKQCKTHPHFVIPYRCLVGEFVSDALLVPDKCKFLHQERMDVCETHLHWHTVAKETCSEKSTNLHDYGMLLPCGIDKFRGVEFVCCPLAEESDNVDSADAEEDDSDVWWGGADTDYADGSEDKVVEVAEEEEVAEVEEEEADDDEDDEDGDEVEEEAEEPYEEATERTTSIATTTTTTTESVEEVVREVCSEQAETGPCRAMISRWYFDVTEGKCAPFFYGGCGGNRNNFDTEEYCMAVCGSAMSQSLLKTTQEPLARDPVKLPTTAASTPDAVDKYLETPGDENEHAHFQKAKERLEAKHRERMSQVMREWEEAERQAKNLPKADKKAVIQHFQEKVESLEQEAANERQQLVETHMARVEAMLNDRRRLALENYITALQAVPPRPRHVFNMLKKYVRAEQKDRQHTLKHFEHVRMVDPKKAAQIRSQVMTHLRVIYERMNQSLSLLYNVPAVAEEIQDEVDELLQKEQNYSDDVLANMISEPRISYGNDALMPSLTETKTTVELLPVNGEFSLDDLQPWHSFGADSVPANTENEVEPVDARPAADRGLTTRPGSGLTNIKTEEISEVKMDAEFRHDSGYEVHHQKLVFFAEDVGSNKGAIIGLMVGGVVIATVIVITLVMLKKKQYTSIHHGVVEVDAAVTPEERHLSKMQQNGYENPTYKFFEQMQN
How it was run: (§1)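 Aβ42 incubated 24 h at 30 °C with or without inhibitor; monomer (Aβ42m) and oxidized monomer (Aβ42m Ox) quantified by mass spectrometry with reserpine as internal standard. Residual monomer expressed versus t0 control; oxidized monomer expressed as fold over 24 h control. Test levels 2, 10 and 50 μM.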

T67 [2] = assay: Pro-oxidant activity in human T67 cells assessed as induction of mitochondrial ROS generation after 4 hrs by MitoSOX Red probe based fluorescence assay; format: functional, cell-based
How it was run: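 T67 cells treated 4 h with compound at 1–10 μM; mitochondrial superoxide read by MitoSOX Red fluorescence. Antimycin A (10 μM) as positive control. n = 8; one-way ANOVA with Dunnett's test versus untreated control.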

neuronal = assay: Neuroprotective activity against human amyloid beta (1 to 42)-induced neuronal cell death in rat mixed cortical neurons assessed as decrease in number of dead neurons up to 25 uM incubated for 72 hrs by trypan blue dye based phase contrast microscopic analysis
How it was run: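 Rat mixed cortical cultures exposed to Aβ42 oligomers preformed by 72 h incubation, with compound added separately; 72 h exposure. Trypan blue–stained dead neurons counted in three random fields/well; means ± SEM of nine determinations.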

[3] = target: Amyloid-beta precursor protein (Homo sapiens) (UniProt P05067); assay: Inhibition of amyloid beta (1 to 42) (unknown origin) self-aggregation assessed as increase in oxidized amyloid beta 42 monomer level at 50 uM after 24 hrs by ESI-IT-MS analysis relative to control; how it was run: as §1
[4] = target: Amyloid-beta precursor protein (Homo sapiens) (UniProt P05067); assay: Inhibition of amyloid beta (1 to 42) (unknown origin) self-aggregation assessed as increase in oxidized amyloid beta 42 monomer level at 10 uM after 24 hrs by ESI-IT-MS analysis relative to control; how it was run: as §1
[5] = target: Amyloid-beta precursor protein (Homo sapiens) (UniProt P05067); assay: Inhibition of amyloid beta (1 to 42) (unknown origin) self-aggregation assessed as increase in oxidized amyloid beta 42 monomer level after 24 hrs by ESI-IT-MS analysis; how it was run: as §1
[6] = target: Amyloid-beta precursor protein (Homo sapiens) (UniProt P05067); assay: Inhibition of amyloid beta (1 to 42) (unknown origin) self-aggregation assessed as increase in oxidized amyloid beta 42 monomer level at 2 uM after 24 hrs by ESI-IT-MS analysis relative to control; how it was run: as §1
[7] = target: Amyloid-beta precursor protein (Homo sapiens) (UniProt P05067); assay: Neuroprotective activity against amyloid beta (1 to 42) (unknown origin)-induced neuronal cell death in rat mixed cortical neurons assessed as number of dead neurons at 5 uM incubated for 72 hrs by trypan blue dye based phase contrast microscopic analysis (reference value: 71.7 +/- 3.1)
How it was run: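 100 μM Aβ42 preincubated 72 h alone or with 5-fold molar excess of inhibitor, then added to rat mixed cortical cultures for a further 72 h (final inhibitor 5 μM). Dead neurons stained with Trypan blue, counted in three random microscopic fields/well; means ± SEM of nine determinations.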

[8] = target: Amyloid-beta precursor protein (Homo sapiens) (UniProt P05067); assay: Inhibition of amyloid beta (1 to 42) (unknown origin) self-aggregation assessed as residual amyloid beta 42 monomer level at 2 uM after 24 hrs by ESI-IT-MS analysis; how it was run: as §1
[9] = target: Amyloid-beta precursor protein (Homo sapiens) (UniProt P05067); assay: Inhibition of amyloid beta (1 to 42) (unknown origin) self-aggregation at 2 uM after 24 hrs by ESI-IT-MS analysis; how it was run: as §1
Rattus norvegicus = species: Rattus norvegicus; assay: Neurotoxicity in rat mixed cortical neurons assessed as neuronal cell death up to 50 uM after 48 hrs by trypan blue dye based phase contrast microscopic analysis; format: toxicity, organism-based; settings: cortical neurone
How it was run: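 Mixed rat cortical cell cultures exposed to compound at 0.25−50 μM for 48 h; dead neurons stained with Trypan blue and counted microscopically to quantify neuronal damage.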

[10] = target: Amyloid-beta precursor protein (Homo sapiens) (UniProt P05067); assay: Inhibition of amyloid beta (1 to 42) (unknown origin) self-aggregation assessed as residual amyloid beta 42 monomer level at 10 uM after 24 hrs by ESI-IT-MS analysis; how it was run: as §1
T67 [11] = assay: Antioxidant activity in human T67 cells assessed as decrease in TBHP-induced ROS generation at 10 uM pretreated for 4 hrs followed by TBPH addition for 30 mins by DCFDA dye based fluorescence assay; format: functional, cell-based
[12] = target: Amyloid-beta precursor protein (Homo sapiens) (UniProt P05067); assay: Inhibition of amyloid beta (1 to 42) (unknown origin) self-aggregation at 50 uM after 24 hrs by ESI-IT-MS analysis; how it was run: as §1
[13] = target: Amyloid-beta precursor protein (Homo sapiens) (UniProt P05067); assay: Inhibition of amyloid beta (1 to 42) (unknown origin) self-aggregation assessed as residual amyloid beta 42 monomer level at 50 uM after 24 hrs by ESI-IT-MS analysis; how it was run: as §1

NCCCNCCCCNCCCNC(=O)CCC(=O)N1C/C(=C\c2ccccc2)C(=O)/C(=C/c2ccccc2)C1
inhibition [1]: < 10%

NCCCNCCCCNCCCNC(=O)CCC(=O)N1C/C(=C\c2ccc(O)cc2)C(=O)/C(=C/c2ccc(O)cc2)C1
inhibition [1]: < 10%
Activity (T67 [2]): Dose-dependent effect

COc1ccc(/C=C2/CN(C(=O)CCC(=O)NCCCNCCCCNCCCN)C/C(=C\c3ccc(OC)c(OC)c3)C2=O)cc1OC
inhibition [1]: < 10%

NCCCNCCCCNCCCNC(=O)CCC(=O)N1C/C(=C/c2ccc(O)c(O)c2)C(=O)/C(=C/c2ccc(O)c(O)c2)C1.O=C(O)C(F)(F)F
Activity (neuronal): Active
fold change (FC) [3]: 2.79
fold change (FC) [4]: 2.14
inhibition [5]: Dose-dependent effect
fold change (FC) [6]: 1.46
Activity [7]: 46.5
Activity [8]: 27%
Activity (T67 [2]): Dose-dependent effect
inhibition [9]: 12%
Activity (Rattus norvegicus): Non-Toxic
Activity [10]: 53%

COc1cc(/C=C2\CN(C(=O)CCC(=O)NCCCNCCCCNCCCN)C/C(=C\c3ccc(O)c(OC)c3)C2=O)ccc1O
Activity (T67 [11]): Active
inhibition [1]: < 10%

NCCCNCCCCNCCCNC(=O)CCC(=O)N1C/C(=C/c2cccc(O)c2)C(=O)/C(=C/c2cccc(O)c2)C1
inhibition [1]: < 10%

Cl.O=C1/C(=C/c2ccc(O)c(O)c2)CNC/C1=C\c1ccc(O)c(O)c1
fold change (FC) [3]: 2.56
inhibition [12]: 54.1%
inhibition [5]: Dose-dependent effect
Activity [13]: 61.9%
Activity (Rattus norvegicus): Non-Toxic
Activity [10]: 20.5%
